Consider 14 compounds from ChEMBL document CHEMBL1221297, “Design, synthesis, and in vitro antiprotozoal, antimycobacterial activities of N-{2-[(7-chloroquinolin-4-yl)amino]ethyl}ureas” (Bioorg Med Chem, 2010).

One series deals with Leishmania mexicana. The experiment in a line: Antimicrobial activity against promastigotes form of Leishmania mexicana MHOM/MX/ISETGS after 72 hrs. It counts as functional, organism-based. An outline of the steps: (§1)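 Parasites grown at 26 °C in Schneider's drosophila medium with 10% FBS and penicillin. 10,000 L. mexicana promastigotes or 20,000 T. cruzi epimastigotes per well, at 10, 5, 2.5 and 1.25 µg/mL. Untreated parasite cultures included. 72 h at 26 °C, then parasites counted directly in a Neubauer chamber. IC50 by probit analysis.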

A further series has as its system Trichomonas vaginalis. The experiment in a line: Antimicrobial activity against Trichomonas vaginalis GT3 after 48 hrs. Conditions: GT3, 48 h. The format is functional, organism-based. An outline of the steps: (§2)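 Trophozoites (4 × 10⁴) exposed 48 h at 37 °C to increasing compound concentrations; DMSO-medium negative control. Then washed and subcultured 48 h in fresh drug-free medium before counting. IC50 by probit analysis; triplicate, repeated at least twice. Giardia grown in modified TYI-S-33 with 10% calf serum and bovine bile. Trichomonas and Entamoeba grown in TYI-S-33 with 10% bovine serum.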

A further series concerns Giardia intestinalis. The experiment in a line: Antimicrobial activity against Giardia intestinalis IMSS:0696:1 after 48 hrs. It counts as functional, organism-based. Conditions: Giardia duodenalis, IMSS:0696:1, 48 h. An outline of the steps:
as §2

Series [1] has as its system Mycobacterium tuberculosis. The experiment in a line: Antimicrobial activity against Mycobacterium tuberculosis H37Rv ATTC 27294 by microplate alamar blue assay. It counts as functional, organism-based. An outline of the steps:
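Inoculum from a log-phase culture adjusted to McFarland 1, then diluted 1:50 in Middlebrook 7H9 broth to 6 × 10⁶ CFU/mL and prepared just before inoculation. Compounds tested from […]. Ethambutol served as positive internal standard. MIC read by Alamar Blue. Done in triplicate.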

Another series concerns Trypanosoma cruzi. The experiment in a line: Antimicrobial activity against epimastigotes form of Trypanosoma cruzi MHOM/MX/1994/Ninoa after 72 hrs. It counts as functional, organism-based. An outline of the steps:
as §1

A further series has as its system Entamoeba histolytica. As to the kind of experiment: Antimicrobial activity against Entamoeba histolytica HM-1:IMSS after 48 hrs. The format is functional, organism-based. An outline of the steps: as §2
Series [2] can be described thus: Selectivity index, ratio of CC50 for african green monkey Vero cells to IC50 for Giardia intestinalis IMSS:0696:1. The format is functional. An outline of the steps:
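SI computed as CC50 in VERO cells divided by IC50 against the parasite.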

Series [3] can be described thus: Cytotoxicity against african green monkey Vero cells after 72 hrs by MTT assay. The format is cell-based. Conditions: chlorocebus sabaeus. An outline of the steps: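 VERO cells (1.5 × 10⁴) grown in DMEM with 10% FBS at 37 °C, 5% CO₂. Seeded and grown 24–48 h, then treated at >80% confluence with 6.25–100 µg/mL (DMSO ≤0.05%) for 72 h. MTT added for 4 h at 37 °C. Formazan dissolved in acidified isopropanol and read at OD 540 nm. CC50 from triplicates.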
Background: Formazan colour is commonly taken as a measure of viable cells.

pIC50: −log10 of the molar value. Values after ≈ are worked out from the molar mass of the structure shown.

Broadly, the pIC50 is the negative decadic logarithm of the IC50, by convention in mol/L. As a reminder, the IC50 is the concentration needed to halve the response being measured. For the compound `COc1ccc(NC(=O)NCCNc2ccnc3cc(Cl)ccc23)cc1`, the pIC50 in the series on Leishmania mexicana is under 4.30; in the series on Trichomonas vaginalis, 4.66; in the series on Giardia intestinalis it was 6.23; in the series on Trypanosoma cruzi, under 4.30; with Entamoeba histolytica, 4.97. In series [1], this compound showed an IC50 of 8 µg/mL (≈ 21.6 µM).
For `O=C(NCCNc1ccnc2cc(Cl)ccc12)NC1CCCCC1`, the pIC50 was under 4.30 with Leishmania mexicana; 4.18 in the series with Trichomonas vaginalis; 5.78 with Giardia intestinalis; under 4.30 with Trypanosoma cruzi; 5.16 in the series with Entamoeba histolytica. In series [1], this compound came in with an IC50 of 8 µg/mL (≈ 23.1 µM).
Take `O=C(NCCNc1ccnc2cc(Cl)ccc12)Nc1ccccc1`: the pIC50 is under 4.30 in the series with Leishmania mexicana; 4.34 in the series with Trichomonas vaginalis; 5.93 in the series on Giardia intestinalis; under 4.30 in the series on Trypanosoma cruzi; 5.27 in the series on Entamoeba histolytica. This compound had an IC50 in series [1] of 8 µg/mL (≈ 23.5 µM).
As for `O=C(NCCNc1ccnc2cc(Cl)ccc12)Nc1ccc(Cl)cc1`, the pIC50 with Leishmania mexicana was 4.30; in the series with Trichomonas vaginalis it was 5.02; in the series with Giardia intestinalis, 6.57; with Trypanosoma cruzi, 4.30; with Entamoeba histolytica, 5.16. In series [1], the IC50 was 4 µg/mL (≈ 10.7 µM).
Regarding `O=C(NCCNc1ccnc2cc(Cl)ccc12)Nc1ccc(F)cc1`, the pIC50 was under 4.30 in the series on Leishmania mexicana; 4.63 in the series with Trichomonas vaginalis; 6.03 in the series on Giardia intestinalis; under 4.30 with Trypanosoma cruzi; 4.75 in the series with Entamoeba histolytica. This compound also registered an IC50 in series [1] of 8 µg/mL (≈ 22.3 µM).
With `CCOc1ccc(NC(=O)NCCNc2ccnc3cc(Cl)ccc23)cc1`, the pIC50 was 4.30 with Leishmania mexicana; 4.52 in the series with Trichomonas vaginalis; 6.47 in the series with Giardia intestinalis; 4.30 with Trypanosoma cruzi; 5.23 with Entamoeba histolytica. This compound yielded an IC50 in series [1] of 8 µg/mL (≈ 20.8 µM).
As a reminder, the CC50 is the concentration that lowers cell viability or growth by half. With `CCCCOc1ccc(NC(=O)NCCNc2ccnc3cc(Cl)ccc23)cc1`, the negative-log IC50 (pIC50) in the series on Leishmania mexicana was 5.00; with Trichomonas vaginalis, 5.07; in the series with Giardia intestinalis, 8.10; with Trypanosoma cruzi it was 4.30; with Entamoeba histolytica it was 5.44. In addition, the “Ratio CC50/IC50” value in series [2] was 625. In addition, in series [3], half-maximal cytotoxicity (CC50 at 72 h) was put at 5 µM. Moreover, 2 µg/mL (≈ 4.84 µM) corresponded to half-maximal inhibition in series [1] (IC50).
`O=C(NCCNc1ccnc2cc(Cl)ccc12)Nc1ccc([N+](=O)[O-])cc1`: the negative-log IC50 (pIC50) was 4.30 with Leishmania mexicana; 4.92 in the series on Trichomonas vaginalis; 5.76 in the series on Giardia intestinalis; 4.30 with Trypanosoma cruzi; 4.98 with Entamoeba histolytica. In series [1], this compound registered an IC50 of 8 µg/mL (≈ 20.7 µM).
In the case of `NCCNc1ccnc2cc(Cl)ccc12`, the pIC50 is under 4.30 with Leishmania mexicana; 4.64 with Trichomonas vaginalis; 5.90 in the series with Giardia intestinalis; under 4.30 with Trypanosoma cruzi; 4.84 in the series on Entamoeba histolytica. In addition, in series [1], it took 8 µg/mL (≈ 36.1 µM) to reach half-maximal inhibition (IC50).
Take `O=C(Cn1ccnc1[N+](=O)[O-])NCc1ccccc1` [BENZNIDAZOLE]: in the series with Trypanosoma cruzi, the negative-log IC50 (pIC50) is 4.46.
With `CCN(CC)CCCC(C)Nc1ccnc2cc(Cl)ccc12` (stereo unspecified) [CHLOROQUINE], the negative-log IC50 (pIC50) with Leishmania mexicana is under 4.30; with Trichomonas vaginalis, 4.52; with Giardia intestinalis it was 6.40; with Trypanosoma cruzi, under 4.30; with Entamoeba histolytica it was 5.02. This compound also registered an IC50 in series [1] of over 8 µg/mL.
In turn, `CC[C@@H](CO)NCCN[C@@H](CC)CO` [ETHAMBUTOL] had an IC50 in series [1] of 4 µg/mL (≈ 19.6 µM).
Take `N=C(N)c1ccc(OCCCCCOc2ccc(C(=N)N)cc2)cc1` [PENTAMIDINE]: the pIC50 in the series with Leishmania mexicana was 4.88.
Take `CC(C)CCOc1ccc(NC(=S)Nc2ccc(OCCC(C)C)cc2)cc1` [TIOCARLIDE]: in series [1], the IC50 is 4 µg/mL (≈ 9.99 µM).
